ChEMBL document CHEMBL3616436, “Synthesis, cytotoxicity and antimicrobial activity of thiourea derivatives incorporating 3-(trifluoromethyl)phenyl moiety” (Eur J Med Chem, 2015)
Converted amounts (≈) assume the structure as drawn. The source made the active and inactive calls. No cut-off for these calls is given here.

Tests used:
[1] = tested on: Vesicular stomatitis virus; test: Antiviral activity against Vesicular stomatitis virus ATCC VR 1540 infected in African green monkey Vero 76 cells assessed as reduction of virus-plaque formation after 2 days by crystal violet staining; format: functional, organism-based; details: ATCC VR 1540, Vero, 48 h
[2] = Cytotoxicity against bovine MDBK cells assessed as cell viability after 48 to 96 hrs by MTT assay; format: cell-based, Bos taurus; details: cattle
[3] = Cytotoxicity against BHK cells assessed as cell viability after 48 to 96 hrs by MTT assay; format: cell-based, Mesocricetus auratus; details: hamster
Yellow fever virus = test: Antiviral activity against Yellow fever virus 17D infected in BHK cells assessed as protection against virus-induced cytopathogenicity after 3 to 4 days by MTT assay; format: functional, cell-based
[4] = Cytotoxicity against African green monkey Vero 76 cells assessed as cell viability after 48 to 96 hrs by crystal violet staining; format: cell-based; details: chlorocebus sabaeus
Coxsackievirus B5 = test: Antiviral activity against Human coxsackievirus B5 ATCC VR-29 infected in African green monkey Vero 76 cells assessed as reduction of virus-plaque formation after 3 days by crystal violet staining; format: functional, organism-based; details: Enterovirus B, ATCC VR-29, Vero, 72 h
Procedure, shortened: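 Plaque reduction: Vero-76 at 2x10^5 cells/well grown to confluent monolayers, infected 2 h at 50–100 PFU/well; after removing unadsorbed virus, overlay of D-MEM, 1% inactivated FBS, 0.75% methylcellulose with or without serial compound dilutions; 3 days at 37°C, fixed and stained with crystal violet in 50% ethanol, plaques counted; EC50 by linear regression.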

Staphylococcus aureus [5] = test: Antimicrobial activity against Staphylococcus aureus NCTC 4163 at 400 ug after 18 hrs by disc-diffusion method; format: functional; details: NCTC 4163, 18 h, read-out: IZ
Procedure, shortened: (§1)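 Disc diffusion on Mueller-Hinton II agar per CLSI; 9 mm paper discs loaded with 400 µg compound from DMSO solution, dried, placed on agar; growth inhibition zone diameter read after 18 h at 35°C.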

Staphylococcus aureus [6] = test: Antimicrobial activity against Staphylococcus aureus ATCC 25923 at 400 ug after 18 hrs by disc-diffusion method; format: functional; details: ATCC 25923, 18 h, read-out: IZ; procedure, shortened: as §1
[7] = tested on: Staphylococcus epidermidis; test: Antimicrobial activity against Staphylococcus epidermidis ATCC 12228 at 400 ug after 18 hrs by disc-diffusion method; format: functional; details: ATCC 12228, 18 h, read-out: IZ; procedure, shortened: as §1
Bacillus subtilis = test: Antimicrobial activity against Bacillus subtilis ATCC 6633 at 400 ug after 18 hrs by disc-diffusion method; format: functional; details: ATCC 6633, 18 h, read-out: IZ; procedure, shortened: as §1
Micrococcus luteus = test: Antimicrobial activity against Micrococcus luteus ATCC 9341 at 400 ug after 18 hrs by disc-diffusion method; format: functional; details: ATCC 9341, 18 h, read-out: IZ; procedure, shortened: as §1
Proteus vulgaris = test: Antimicrobial activity against Proteus vulgaris NCTC 4635 at 400 ug after 18 hrs by disc-diffusion method; format: functional; procedure, shortened: as §1
Staphylococcus aureus [8] = test: Antimicrobial activity against Staphylococcus aureus ATCC 6538 after 18 hrs by twofold serial microdilution method; format: functional; details: ATCC 6538, 18 h
[9] = tested on: Staphylococcus epidermidis; test: Antimicrobial activity against Staphylococcus epidermidis ATCC 35984 after 18 hrs by twofold serial microdilution method; format: functional; details: ATCC 35984, 18 h
Staphylococcus aureus [10] = test: Antimicrobial activity against hospital methicillin-resistant Staphylococcus aureus 53/05 after 18 hrs by twofold serial microdilution method; format: functional; details: 53/05, 18 h
Procedure, shortened: (§2)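 Twofold serial microdilution in Mueller-Hinton broth. Compound stock was made in DMSO and diluted in sterile water. Tested range was 0.125–512 µg/mL. Final inoculum was 10^5 CFU/mL. Plates were incubated 18 h at 35 °C. MIC is the lowest concentration preventing visible growth.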

Staphylococcus aureus [11] = test: Antimicrobial activity against hospital methicillin-resistant Staphylococcus aureus 54/05 after 18 hrs by twofold serial microdilution method; format: functional; details: 54/05, 18 h; procedure, shortened: as §2
Staphylococcus aureus [12] = test: Antimicrobial activity against hospital methicillin-resistant Staphylococcus aureus 79/05 after 18 hrs by twofold serial microdilution method; format: functional; details: 79/05, 18 h; procedure, shortened: as §2
[13] = tested on: Staphylococcus epidermidis; test: Antimicrobial activity against hospital methicillin-resistant Staphylococcus epidermidis 23/04 after 18 hrs by twofold serial microdilution method; format: functional; details: 23/04, 18 h; procedure, shortened: as §2
[14] = tested on: Staphylococcus epidermidis; test: Antimicrobial activity against hospital methicillin-resistant Staphylococcus epidermidis 62/04 after 18 hrs by twofold serial microdilution method; format: functional; details: 62/04, 18 h; procedure, shortened: as §2
[15] = tested on: Staphylococcus epidermidis; test: Antimicrobial activity against hospital methicillin-resistant Staphylococcus epidermidis 151/04 after 18 hrs by twofold serial microdilution method; format: functional; details: 151/04, 18 h; procedure, shortened: as §2
Staphylococcus aureus [16] = test: Ratio of ciprofloxacin MIC to compound MIC for hospital methicillin-resistant Staphylococcus aureus 53/05 after 18 hrs by twofold serial microdilution method; format: functional
Procedure, shortened: (§3)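 Ratio of MICs for ciprofloxacin and test agent, each from twofold serial broth microdilution in Mueller-Hinton broth following CLSI guidelines. DMSO stock was diluted in sterile water to 0.125–512 µg/mL, with a final inoculum of 10^5 CFU/mL.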

Staphylococcus aureus [17] = test: Ratio of ciprofloxacin MIC to compound MIC for hospital methicillin-resistant Staphylococcus aureus 79/05 after 18 hrs by twofold serial microdilution method; format: functional; procedure, shortened: as §3
Staphylococcus aureus [18] = test: Ratio of ciprofloxacin MIC to compound MIC for hospital methicillin-resistant Staphylococcus aureus 80/05 after 18 hrs by twofold serial microdilution method; format: functional; procedure, shortened: as §3
Staphylococcus aureus [19] = test: Ratio of ciprofloxacin MIC to compound MIC for hospital methicillin-resistant Staphylococcus aureus 81/05 after 18 hrs by twofold serial microdilution method; format: functional; procedure, shortened: as §3
Staphylococcus aureus [20] = test: Ratio of ciprofloxacin MIC to compound MIC for hospital methicillin-resistant Staphylococcus aureus 522/11 after 18 hrs by twofold serial microdilution method; format: functional; procedure, shortened: as §3
[21] = tested on: Staphylococcus epidermidis; test: Ratio of ciprofloxacin MIC to compound MIC for hospital methicillin-resistant Staphylococcus epidermidis […]/[…] after 18 hrs by twofold serial microdilution method; format: functional, 16/04
[22] = tested on: Staphylococcus epidermidis; test: Ratio of ciprofloxacin MIC to compound MIC for hospital methicillin-resistant Staphylococcus epidermidis 24/04 after 18 hrs by twofold serial microdilution method; format: functional
[23] = tested on: Staphylococcus epidermidis; test: Ratio of ciprofloxacin MIC to compound MIC for hospital methicillin-resistant Staphylococcus epidermidis 31/04 after 18 hrs by twofold serial microdilution method; format: functional; procedure, shortened: as §3
[24] = tested on: Staphylococcus epidermidis; test: Ratio of ciprofloxacin MIC to compound MIC for hospital methicillin-resistant Staphylococcus epidermidis 62/04 after 18 hrs by twofold serial microdilution method; format: functional; procedure, shortened: as §3
[25] = tested on: Staphylococcus epidermidis; test: Ratio of ciprofloxacin MIC to compound MIC for hospital methicillin-resistant Staphylococcus epidermidis 63/04 after 18 hrs by twofold serial microdilution method; format: functional; procedure, shortened: as §3
[26] = tested on: Staphylococcus epidermidis; test: Ratio of ciprofloxacin MIC to compound MIC for hospital methicillin-resistant Staphylococcus epidermidis 76/04 after 18 hrs by twofold serial microdilution method; format: functional; procedure, shortened: as §3
[27] = tested on: Staphylococcus epidermidis; test: Ratio of ciprofloxacin MIC to compound MIC for hospital methicillin-resistant Staphylococcus epidermidis 151/04 after 18 hrs by twofold serial microdilution method; format: functional; procedure, shortened: as §3
[28] = tested on: Mycobacterium tuberculosis; test: Antimycobacterial activity against Mycobacterium tuberculosis H37Rv ATCC 25618; format: functional
Procedure, shortened: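 Classical test-tube successive-dilution method in Youmans' modification of Proskauer and Beck liquid medium with 10% bovine serum. Inoculum came from 14-day cultures. DMSO stock was 10 mg/mL, diluted geometrically in medium. Tubes were incubated at 37 °C. Concentrations tested were 3.1, 6.2, 12.5, 25, 50 and 100 µg/ml. MIC is the minimum concentration inhibiting growth relative to compound-free tubes.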

Row | Structure (SMILES) | EC50 [1] | CC50 [2] | CC50 [3] | EC50 (Yellow fever virus) | CC50 [4] | EC50 (Coxsackievirus B5) | zone of inhibition at 400 µg/disc (Staphylococcus aureus [5]) | zone of inhibition at 400 µg/disc (Staphylococcus aureus [6]) | zone of inhibition at 400 µg/disc [7] | zone of inhibition at 400 µg/disc (Bacillus subtilis) | zone of inhibition at 400 µg/disc (Micrococcus luteus) | inhibition zone (IZ) (Proteus vulgaris) | MIC (Staphylococcus aureus [8]) | MIC [9] | MIC (Staphylococcus aureus [10]) | MIC (Staphylococcus aureus [11]) | MIC (Staphylococcus aureus [12]) | MIC [13] | MIC [14] | MIC [15] | further results
1 | Fc1cccc(NC(=S)Nc2cccc(C(F)(F)F)c2)c1 | > 20 µM | 10 µM | 9.4 µM | > 9.4 µM | 20 µM | > 20 µM | 20 mm | 22 mm | 19 mm | 20 mm | 23 mm | inactive | 4 µg/mL (≈ 12.7 µM) | 8 µg/mL (≈ 25.5 µM) | 4 µg/mL (≈ 12.7 µM) | 8 µg/mL (≈ 25.5 µM) | 8 µg/mL (≈ 25.5 µM) | 8 µg/mL (≈ 25.5 µM) | 8 µg/mL (≈ 25.5 µM) | 16 µg/mL (≈ 50.9 µM) | Ratio (Staphylococcus aureus [16]): 128; Ratio (Staphylococcus aureus [17]): 128; Ratio (Staphylococcus aureus [18]): 128; Ratio (Staphylococcus aureus [19]): 128; Ratio (Staphylococcus aureus [20]): 128; Ratio [21]: 128; Ratio [22]: 128; Ratio [23]: 128; Ratio [24]: 128; Ratio [25]: 128; Ratio [26]: 128; Ratio [27]: 128; MIC [28]: 25 µg/mL (≈ 79.5 µM)
2 | FC(F)(F)c1cccc(NC(=S)NCCc2ccccc2)c1 | > 46 µM | 48 µM | 29 µM | > 29 µM | 46 µM | > 46 µM | 15 mm | 15 mm | 14 mm | 16 mm | 18 mm | inactive | 8 µg/mL (≈ 24.7 µM) | 8 µg/mL (≈ 24.7 µM) | 8 µg/mL (≈ 24.7 µM) | 8 µg/mL (≈ 24.7 µM) | 16 µg/mL (≈ 49.3 µM) | 8 µg/mL (≈ 24.7 µM) | 8 µg/mL (≈ 24.7 µM) | 16 µg/mL (≈ 49.3 µM) | Ratio (Staphylococcus aureus [16]): 128; Ratio (Staphylococcus aureus [17]): 128; Ratio (Staphylococcus aureus [18]): 128; Ratio (Staphylococcus aureus [19]): 128; Ratio (Staphylococcus aureus [20]): 128; Ratio [21]: 128; Ratio [22]: 128; Ratio [23]: 128; Ratio [24]: 128; Ratio [25]: 128; Ratio [26]: 128; Ratio [27]: 128; MIC [28]: 50 µg/mL (≈ 154 µM)
